pIC50: −log10 of the molar value.

The target in the first assay is Glycogen synthase kinase 3 beta (Sus scrofa, UniProt B2LUN4). Description: Inhibition of porcine brain GSK3-beta assessed as incorporation of [gamma-33P]-ATP into YRRAAVPPSPSLSRHSSPHQSpEDEEE substrate after 30 mins by scintillation counting.
Chain of Glycogen synthase kinase 3 beta (B2LUN4 whole entry): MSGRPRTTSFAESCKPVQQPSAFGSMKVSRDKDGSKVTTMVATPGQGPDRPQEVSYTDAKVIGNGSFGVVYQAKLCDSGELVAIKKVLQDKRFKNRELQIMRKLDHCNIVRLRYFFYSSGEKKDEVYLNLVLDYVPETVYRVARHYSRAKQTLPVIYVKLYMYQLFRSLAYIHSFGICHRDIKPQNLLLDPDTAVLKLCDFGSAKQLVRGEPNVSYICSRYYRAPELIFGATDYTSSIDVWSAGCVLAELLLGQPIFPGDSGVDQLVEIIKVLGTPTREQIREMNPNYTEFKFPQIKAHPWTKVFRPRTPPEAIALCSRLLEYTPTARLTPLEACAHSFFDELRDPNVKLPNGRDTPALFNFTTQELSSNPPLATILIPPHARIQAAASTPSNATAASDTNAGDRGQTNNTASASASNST
Details: not given
The essentials:
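Native GSK-3α/β purified from porcine brain. It was assayed in Buffer A (10 mM MgCl2, 1 mM EGTA, 1 mM DTT, 25 mM Tris-HCl pH 7.5, with heparin). Incorporated radioactivity was measured by scintillation counting of the wet filters.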
Take `CS(=O)(=O)c1ccc(-c2cncc(-c3cc4cc(O)ccc4[nH]3)c2)cc1`: the pIC50 is 5.14.
On the same count and under the same terms, next, `CS(=O)(=O)c1ccc(-c2cncc(-c3cc4ccc(O)cc4[nH]3)c2)cc1`: 5.96.
For the compound `Oc1ccc(-c2cncc(-c3cc4ccc(O)cc4[nH]3)n2)cc1`, the pIC50 is 5.28.
As for `N#Cc1ccc(-c2cncc(-c3cc4ccc(O)cc4[nH]3)n2)cc1`, the pIC50 is 5.24.
On the same count and under the same terms, the same measure for `Oc1ccc(-c2cncc(-c3cc4ccc(O)cc4[nH]3)c2)cc1`: 5.96.

In another assay the test system is Caco-2. Description: Cytotoxicity against human Caco2 cells after 48 hrs by Hoechst-33342 staining-based imaging analysis. The format is functional, cell-based. Particulars: Caco-2, 48 h.
On to `Oc1ccc(-c2ccnc(-c3cc4cc(O)ccc4[nH]3)c2)cc1`, for which the pIC50 was 5.40.
On to `CS(=O)(=O)c1ccc(-c2cncc(-c3cc4cc(O)ccc4[nH]3)c2)cc1`, for which the pIC50 was 4.92.
On to `CS(=O)(=O)c1ccc(-c2cncc(-c3cc4ccc(O)cc4[nH]3)c2)cc1`, for which the pIC50 is 5.52.
Consider `Oc1ccc(-c2cncc(-c3cc4ccc(O)cc4[nH]3)n2)cc1`, for which the pIC50 is 5.15.
`N#Cc1ccc(-c2cncc(-c3cc4ccc(O)cc4[nH]3)n2)cc1`: the pIC50 is 4.82.
`Oc1ccc(-c2cncc(-c3cc4ccc(O)cc4[nH]3)c2)cc1`: the pIC50 was 5.22.
In the case of `Oc1ccc(-c2ccnc(-c3cc4ccc(O)cc4[nH]3)c2)cc1`, the pIC50 was 5.52.

The test system of a further assay is HCT-116. Description: Cytotoxicity against human HCT116 cells after 48 hrs by Hoechst-33342 staining-based imaging analysis. The format is functional, cell-based. Particulars: HCT-116, 48 h.
Consider `Oc1ccc(-c2ccnc(-c3cc4cc(O)ccc4[nH]3)c2)cc1`, for which the pIC50 was 5.82.
`CC[C@H](CO)Nc1nc(NCc2ccccc2)c2ncn(C(C)C)c2n1` [SELICICLIB] gave a pIC50 of 5.10.
In turn, `CS(=O)(=O)c1ccc(-c2cncc(-c3cc4cc(O)ccc4[nH]3)c2)cc1` showed a pIC50 of 5.10.
Same read-out and setting: next, `CS(=O)(=O)c1ccc(-c2cncc(-c3cc4ccc(O)cc4[nH]3)c2)cc1`: 5.70.
With `Oc1ccc(-c2cncc(-c3cc4ccc(O)cc4[nH]3)n2)cc1`, the pIC50 was 5.52.
`N#Cc1ccc(-c2cncc(-c3cc4ccc(O)cc4[nH]3)n2)cc1` showed a negative logarithm of the IC50 (pIC50) of 4.89.
`Oc1ccc(-c2cncc(-c3cc4ccc(O)cc4[nH]3)c2)cc1` had a pIC50 of 5.52.
`Oc1ccc(-c2ccnc(-c3cc4ccc(O)cc4[nH]3)c2)cc1` had a pIC50 of 5.10.

Tested on in another assay: not listed separately
Put plainly: Cytotoxicity against human fibroblast cells after 48 hrs by Hoechst-33342 staining-based imaging analysis. The class given is cell-based.
Details: not given
`Oc1ccc(-c2ccnc(-c3cc4cc(O)ccc4[nH]3)c2)cc1` gave a pIC50 of 5.70.
For the compound `CC[C@H](CO)Nc1nc(NCc2ccccc2)c2ncn(C(C)C)c2n1` [SELICICLIB], the pIC50 is < 4.60.
The same measure, in the same setting: the same measure for `CS(=O)(=O)c1ccc(-c2cncc(-c3cc4cc(O)ccc4[nH]3)c2)cc1`: < 4.60.
The same measure, in the same setting: the same measure for `CS(=O)(=O)c1ccc(-c2cncc(-c3cc4ccc(O)cc4[nH]3)c2)cc1`: 5.52.
In turn, `Oc1ccc(-c2cncc(-c3cc4ccc(O)cc4[nH]3)n2)cc1` gave a pIC50 of 4.70.
On to `N#Cc1ccc(-c2cncc(-c3cc4ccc(O)cc4[nH]3)n2)cc1`, for which the pIC50 was 4.60.
Take `Oc1ccc(-c2cncc(-c3cc4ccc(O)cc4[nH]3)c2)cc1`: the pIC50 was < 4.60.
In the case of `Oc1ccc(-c2ccnc(-c3cc4ccc(O)cc4[nH]3)c2)cc1`, the pIC50 is 4.92.

A further assay has as its target Dual specificity tyrosine-phosphorylation-regulated kinase 1A (Rattus norvegicus, UniProt Q63470). Description: Inhibition of rat recombinant GST-fused DYRK1A expressed in Escherichia coli using myelin protein and [33P-gamma]-ATP after 30 mins by scintillation counting.
Details: not given
The essentials: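 Rat DYRK1A, recombinant, expressed in E. coli as a GST fusion and purified on glutathione-agarose. Assayed as for CDK5/p25, with myelin basic protein (1 mg/mL) as substrate. Wet filters counted by scintillation.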
Regarding `Oc1ccc(-c2ccnc(-c3cc4cc(O)ccc4[nH]3)c2)cc1`, the pIC50 was 6.64.
Same read-out and setting: the same measure for `CS(=O)(=O)c1ccc(-c2cncc(-c3cc4cc(O)ccc4[nH]3)c2)cc1`: 5.64; for `CS(=O)(=O)c1ccc(-c2cncc(-c3cc4ccc(O)cc4[nH]3)c2)cc1`: 6.46.
For `Oc1ccc(-c2cncc(-c3cc4ccc(O)cc4[nH]3)n2)cc1`, the pIC50 was 6.27.
For the compound `N#Cc1ccc(-c2cncc(-c3cc4ccc(O)cc4[nH]3)n2)cc1`, the pIC50 is 5.30.
Take `Oc1ccc(-c2cncc(-c3cc4ccc(O)cc4[nH]3)c2)cc1`: the pIC50 was 7.22.
Regarding `Oc1ccc(-c2ccnc(-c3cc4ccc(O)cc4[nH]3)c2)cc1`, the pIC50 was 6.52.

Tested on in a further assay: not listed separately
Put plainly: Cytotoxicity against human NCI60 cells after 48 hrs by Hoechst-33342 staining-based imaging analysis. The format is functional, cell-based. The note with it: NCI60, 48 h.
The compound `Oc1ccc(-c2ccnc(-c3cc4cc(O)ccc4[nH]3)c2)cc1` showed a pIC50 of 5.00.
As to `CC[C@H](CO)Nc1nc(NCc2ccccc2)c2ncn(C(C)C)c2n1` [SELICICLIB], the pIC50 was 4.70.
Consider `CS(=O)(=O)c1ccc(-c2cncc(-c3cc4cc(O)ccc4[nH]3)c2)cc1`, for which the pIC50 is 4.60.
Take `CS(=O)(=O)c1ccc(-c2cncc(-c3cc4ccc(O)cc4[nH]3)c2)cc1`: the pIC50 is 5.15.
Same read-out and setting: next, `Oc1ccc(-c2cncc(-c3cc4ccc(O)cc4[nH]3)n2)cc1`: 5.40; `N#Cc1ccc(-c2cncc(-c3cc4ccc(O)cc4[nH]3)n2)cc1`: 5.05; `Oc1ccc(-c2cncc(-c3cc4ccc(O)cc4[nH]3)c2)cc1`: 4.70.
The same measure, in the same setting: the same measure for `Oc1ccc(-c2ccnc(-c3cc4ccc(O)cc4[nH]3)c2)cc1`: 4.70.

For the next assay, the system named is Huh-7. Put plainly: Cytotoxicity against human HuH7 cells after 48 hrs by Hoechst-33342 staining-based imaging analysis. The format is functional, cell-based. The note with it: Huh-7, 48 h.
In turn, `Oc1ccc(-c2ccnc(-c3cc4cc(O)ccc4[nH]3)c2)cc1` gave a pIC50 of 5.52.
As to `CC[C@H](CO)Nc1nc(NCc2ccccc2)c2ncn(C(C)C)c2n1` [SELICICLIB], the pIC50 is 5.00.
Still for that read-out and setting: the same measure for `CS(=O)(=O)c1ccc(-c2cncc(-c3cc4cc(O)ccc4[nH]3)c2)cc1`: 4.82; for `CS(=O)(=O)c1ccc(-c2cncc(-c3cc4ccc(O)cc4[nH]3)c2)cc1`: 5.52; for `Oc1ccc(-c2cncc(-c3cc4ccc(O)cc4[nH]3)n2)cc1`: 5.30.
In turn, `N#Cc1ccc(-c2cncc(-c3cc4ccc(O)cc4[nH]3)n2)cc1` gave a negative logarithm of the IC50 (pIC50) of 5.15.
Regarding `Oc1ccc(-c2cncc(-c3cc4ccc(O)cc4[nH]3)c2)cc1`, the negative logarithm of the IC50 (pIC50) was 5.52.
Take `Oc1ccc(-c2ccnc(-c3cc4ccc(O)cc4[nH]3)c2)cc1`: the pIC50 was 5.30.

A further assay concerns MDA-MB-231. Description: Cytotoxicity against human MDA-MB-231 cells after 48 hrs by Hoechst-33342 staining-based imaging analysis. The format is functional, cell-based. The note with it: MDA-MB-231, 48 h.
On to `Oc1ccc(-c2ccnc(-c3cc4cc(O)ccc4[nH]3)c2)cc1`, for which the pIC50 is 5.22.
Turning to `CS(=O)(=O)c1ccc(-c2cncc(-c3cc4cc(O)ccc4[nH]3)c2)cc1`, the pIC50 was 4.82.
In turn, `CS(=O)(=O)c1ccc(-c2cncc(-c3cc4ccc(O)cc4[nH]3)c2)cc1` had a pIC50 of 5.30.
Still for that read-out and setting: the same measure for `Oc1ccc(-c2cncc(-c3cc4ccc(O)cc4[nH]3)n2)cc1`: 5.00.
`N#Cc1ccc(-c2cncc(-c3cc4ccc(O)cc4[nH]3)n2)cc1` showed a pIC50 of 5.22.
For the compound `Oc1ccc(-c2cncc(-c3cc4ccc(O)cc4[nH]3)c2)cc1`, the negative-log IC50 (pIC50) was 4.70.
In turn, `Oc1ccc(-c2ccnc(-c3cc4ccc(O)cc4[nH]3)c2)cc1` showed a pIC50 of 4.92.

The target in another assay is Cyclin-dependent kinase 5/CDK5 activator 1 (Homo sapiens, UniProt Q00535). Put plainly: Inhibition of human recombinant CDK5/p25 using histone H1 and [33P-gamma]-ATP after 30 mins by scintillation counting. The class given is protein-complex assay.
Chain of Cyclin-dependent kinase 5/CDK5 activator 1 (Q00535 whole entry): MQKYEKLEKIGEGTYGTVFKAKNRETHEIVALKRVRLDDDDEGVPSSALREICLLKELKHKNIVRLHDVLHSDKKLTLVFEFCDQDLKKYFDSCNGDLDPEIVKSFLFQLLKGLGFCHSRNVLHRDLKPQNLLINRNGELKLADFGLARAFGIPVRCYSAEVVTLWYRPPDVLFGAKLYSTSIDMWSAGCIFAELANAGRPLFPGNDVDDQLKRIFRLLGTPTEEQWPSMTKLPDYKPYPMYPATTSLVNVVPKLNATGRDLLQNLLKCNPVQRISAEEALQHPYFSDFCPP
Chain of Cyclin-dependent kinase 5/CDK5 activator 1 (Q15078 whole entry, further chain): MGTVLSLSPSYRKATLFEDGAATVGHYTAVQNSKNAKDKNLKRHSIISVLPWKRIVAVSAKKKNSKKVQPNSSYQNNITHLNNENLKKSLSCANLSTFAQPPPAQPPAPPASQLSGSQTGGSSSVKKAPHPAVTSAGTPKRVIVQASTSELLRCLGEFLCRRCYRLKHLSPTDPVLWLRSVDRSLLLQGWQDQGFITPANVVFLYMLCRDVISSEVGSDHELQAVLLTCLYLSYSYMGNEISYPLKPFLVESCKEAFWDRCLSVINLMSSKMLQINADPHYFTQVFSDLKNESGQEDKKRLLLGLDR
Details: not given
As for `Oc1ccc(-c2ccnc(-c3cc4cc(O)ccc4[nH]3)c2)cc1`, the negative logarithm of the IC50 (pIC50) is 6.44.
As to `CS(=O)(=O)c1ccc(-c2cncc(-c3cc4cc(O)ccc4[nH]3)c2)cc1`, the pIC50 was 5.74.
Consider `CS(=O)(=O)c1ccc(-c2cncc(-c3cc4ccc(O)cc4[nH]3)c2)cc1`, for which the pIC50 was 6.42.
Same read-out and setting: the same measure for `Oc1ccc(-c2cncc(-c3cc4ccc(O)cc4[nH]3)n2)cc1`: 5.82.
`N#Cc1ccc(-c2cncc(-c3cc4ccc(O)cc4[nH]3)n2)cc1`: the negative-log IC50 (pIC50) is 5.27.
Still for that read-out and setting: next, `Oc1ccc(-c2cncc(-c3cc4ccc(O)cc4[nH]3)c2)cc1`: 6.80.
Turning to `Oc1ccc(-c2ccnc(-c3cc4ccc(O)cc4[nH]3)c2)cc1`, the pIC50 was 6.08.

The subject of a further assay is PC-3. Put plainly: Cytotoxicity against human PC3 cells after 48 hrs by Hoechst-33342 staining-based imaging analysis. The format is functional, cell-based. Particulars: PC-3, 48 h.
Take `Oc1ccc(-c2ccnc(-c3cc4cc(O)ccc4[nH]3)c2)cc1`: the pIC50 was 5.30.
For the compound `CS(=O)(=O)c1ccc(-c2cncc(-c3cc4cc(O)ccc4[nH]3)c2)cc1`, the pIC50 is 5.22.
The compound `CS(=O)(=O)c1ccc(-c2cncc(-c3cc4ccc(O)cc4[nH]3)c2)cc1` showed a pIC50 of 5.40.
Take `Oc1ccc(-c2cncc(-c3cc4ccc(O)cc4[nH]3)n2)cc1`: the negative logarithm of the IC50 (pIC50) is 5.30.
Still for that read-out and setting: next, `N#Cc1ccc(-c2cncc(-c3cc4ccc(O)cc4[nH]3)n2)cc1`: 5.10.
In turn, `Oc1ccc(-c2cncc(-c3cc4ccc(O)cc4[nH]3)c2)cc1` had a pIC50 of 5.22.
Regarding `Oc1ccc(-c2ccnc(-c3cc4ccc(O)cc4[nH]3)c2)cc1`, the pIC50 is 4.82.

These data come from ChEMBL document CHEMBL1909497, “Synthesis and biological evaluation of new 3-(6-hydroxyindol-2-yl)-5-(Phenyl) pyridine or pyrazine V-Shaped molecules as kinase inhibitors and cytotoxic agents” (Eur J Med Chem, 2011).
